This passage reports Ki and CC50 results from ChEMBL document CHEMBL1122938, “Ribavirin, tiazofurin, and selenazofurin: mononucleotides and nicotinamide adenine dinucleotide analogues. Synthesis, structure, and interactions with IMP dehydrogenase” (J Med Chem, 1985).

Data set [1] is described as follows: Noncompetitive inhibitory activity against Inosine-5'-monophosphate dehydrogenase using NAD as viable substrate.
A short description of data set [2]: Uncompetitive Inhibitory activity against Inosine-5'-monophosphate dehydrogenase using IMP as viable substrate.
Data set [3] can be described thus: Cytotoxicity against P388 cells in culture. It is filed as cell-based. Particulars: mouse, read-out: ID50 (the source's name). A digest of the protocol: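 P388 cells in log-phase growth exposed in culture to each monophosphate or dinucleotide.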
Data set [4] is described as follows: Uncompetitive (mixed) inhibitory activity against Inosine-5'-monophosphate dehydrogenase using NAD as viable substrate.
The nature of data set [5]: Noncompetitive Inhibitory activity against Inosine-5'-monophosphate dehydrogenase using IMP as viable substrate.
A short description of data set [6]: Noncompetitive inhibitory activity against Inosine-5'-monophosphate dehydrogenase using NAD as viable substrate.
Data set [7] can be described thus: Inhibitory activity against Inosine-5'-monophosphate dehydrogenase using NAD as viable substrate; Inactive.
Data set [8] can be described thus: Inhibitory activity against Inosine-5'-monophosphate dehydrogenase using IMP as viable substrate; Inactive.
Data set [9] is described as follows: Inhibitory activity against Inosine-5'-monophosphate dehydrogenase using IMP as viable substrate; Inactive.
The nature of data set [10]: Inhibitory activity against Inosine-5'-monophosphate dehydrogenase using NAD as viable substrate; Inactive.
Data set [11] is described as follows: Competitive Inhibitory activity against Inosine-5'-monophosphate dehydrogenase using IMP as viable substrate.

On to `NC(=O)c1csc([C@H]2O[C@@H](COP(=O)(O)OP(=O)(O)OC[C@H]3O[C@@H](n4cnc5c(N)ncnc54)[C@H](O)[C@@H]3O)[C@H](O)[C@@H]2O)n1`, for which the figures for the Ki in [1] and in data set [2] were 0.24 µM and 0.13 µM, respectively. Further, the CC50 in data set [3] is 7.5 µM.

On to `NC(=O)c1c[se]c([C@H]2O[C@@H](COP(=O)(O)OP(=O)(O)OC[C@H]3O[C@@H](c4nc(C(N)=O)c[se]4)[C@H](O)[C@@H]3O)[C@H](O)[C@@H]2O)n1`, for which the Ki (commonly the dissociation constant of the complex between target and ligand, obtained from inhibition or displacement) in [4] turned out to be 240 µM; in [2], 190 µM. The CC50 in [3] was 0.6 µM.

With `NC(=O)c1csc([C@@H]2O[C@H](COP(=O)(O)O)[C@@H](O)[C@H]2O)n1`, the values for the inhibition constant (Ki) in [5] and in data set [6] were 265 µM and 405 µM, respectively. Moreover, the CC50 in data set [3] is 10 µM.

On to `NC(=O)c1c[se]c([C@@H]2O[C@H](COP(=O)(O)O)[C@@H](O)[C@H]2O)n1`, for which the Ki in [5] came out at 170 µM; in data set [6], 470 µM. Also, the CC50 in [3] was 1.4 µM.

With `NC(=O)c1csc([C@H]2O[C@@H](COP(=O)(O)OP(=O)(O)OC[C@H]3O[C@@H](c4nc(C(N)=O)cs4)[C@H](O)[C@@H]3O)[C@H](O)[C@@H]2O)n1`, the Ki in data set [4] was 370 µM; in data set [2], 140 µM. Further, the CC50 in [3] was 4.6 µM.

For the compound `NC(=O)c1ncn([C@@H]2O[C@H](COP(=O)(O)O)[C@@H](O)[C@H]2O)c1N`, the inhibitory constant (Ki) entry in data set [7] and in data set [8] was “Not Active” in each case. The CC50 in data set [3] was more than 220 µM.

For `NC(=O)c1c[se]c(C2O[C@@H](COP(=O)(O)OP(=O)(O)OC[C@H]3OC(n4cnc5c(N)ncnc54)[C@H](O)[C@@H]3O)[C@H](O)[C@@H]2O)n1` (stereo not given in full), the Ki in data set [1] turned out to be 0.04 µM; in [2], 0.05 µM. Moreover, the CC50 in data set [3] came out at 9.8 µM.

Regarding `NC(=O)c1ncn(C2O[C@H](COP(=O)(O)OP(=O)(O)OC[C@H]3OC(n4cnc5c(N)ncnc54)[C@H](O)[C@@H]3O)[C@H](O)[C@@H]2O)c1N` (stereo not given in full), the Ki entry in data set [9] and in [10] was “Not Active” each time. Also, the CC50 in [3] is 78 µM.

For the compound `NC(=O)c1ncn(C2O[C@H](COP(=O)(O)OP(=O)(O)OC[C@H]3OC(n4cnc5c(N)ncnc54)[C@H](O)[C@@H]3O)[C@H](O)[C@@H]2O)n1` (stereo not given in full), the Ki in data set [5] is 148 µM; in data set [1], 235 µM. Also, in data set [3], the CC50 was determined as 40 µM.

On to `NC(=O)c1ncn([C@@H]2O[C@H](COP(=O)(O)O)[C@@H](O)[C@H]2O)n1` [RIBAVIRIN MONOPHOSPHATE], for which the Ki worked out at 4.18 µM in data set [11] and 2.24 µM in data set [1]. In addition, the CC50 in data set [3] is 65 µM.
